What is called IC50 is the point on the concentration scale where inhibition reaches its midpoint. High values mean a need for much substance, low ones inhibition by little substance.

The nature of experiment [1]: Inhibition of trypsin.
Experiment [2] in a line: Inhibition of chymotrypsin. A digest of the protocol:
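Alpha-chymotrypsin type II was made up at 15 U/mL in 50 mM Tris-HCl (pH 7.6). The enzyme and test solution were preincubated at 37 °C for 5 min. Substrate solution was N-succinyl-L-phenylalanyl-p-nitroanilide, 1 mg/mL in buffer. After adding it, absorbance at 405 nm was read at once and again after 30 min at 37 °C.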

Experiment [3] in a line: Inhibition of trypsin at 20 ug/ml.
Experiment [4] concerns the target Prothrombin (Homo sapiens) (UniProt P00734). As to the kind of experiment: Inhibition of thrombin at 20 ug/ml.

Each structure is given as a SMILES string. Values after ≈ are worked out from the molar mass of the structure shown. Active and inactive are the calls of the source. The calls are words filed in the database; no cut-off is given here.

For the compound `CCCCCC(=O)N[C@@H](CCC(=O)O)C(=O)N[C@@H]1C(=O)N[C@@H](CCCNC(=N)N)C(=O)N[C@H]2CC[C@@H](O)N(C2=O)[C@@H](CC(C)C)C(=O)N(C)[C@@H](Cc2ccc(O)cc2)C(=O)N[C@@H](C(C)C)C(=O)O[C@@H]1C` [MICROPEPTIN B], the IC50 in experiment [1] worked out at 0.25 µg/mL (≈ 0.253 µM).
The compound `CCCCCC(=O)N[C@@H](CCC(=O)O)C(=O)N[C@@H]1C(=O)N[C@@H](Cc2ccc(O)cc2)C(=O)N[C@H]2CC[C@@H](O)N(C2=O)[C@@H](Cc2ccccc2)C(=O)N(C)[C@@H](Cc2ccc(O)cc2)C(=O)N[C@@H](C(C)C)C(=O)O[C@@H]1C` [MICROPEPTIN C] returned an IC50 in experiment [2] of 1.1 µg/mL (≈ 1.07 µM). For the same compound, the result in experiment [3] and in experiment [4] was inactive.
Take `CCCCCCCC(=O)N[C@@H](CCC(=O)O)C(=O)N[C@@H]1C(=O)N[C@@H](Cc2ccc(O)cc2)C(=O)N[C@H]2CC[C@@H](O)N(C2=O)[C@@H](Cc2ccccc2)C(=O)N(C)[C@@H](Cc2ccc(O)cc2)C(=O)N[C@@H](C(C)C)C(=O)O[C@@H]1C` [MICROPEPTIN D]: the IC50 in experiment [2] was determined as 1.2 µg/mL (≈ 1.14 µM). In addition, the outcome in experiment [3] and in experiment [4] was inactive.
Take `CCCCCC(=O)N[C@@H](CCC(=O)O)C(=O)N[C@@H]1C(=O)N[C@@H](Cc2ccc(O)cc2)C(=O)N[C@H]2CC[C@@H](O)N(C2=O)[C@@H](CC(C)C)C(=O)N(C)[C@@H](Cc2ccc(O)cc2)C(=O)N[C@@H](C(C)C)C(=O)O[C@@H]1C` [MICROPEPTIN E]: the IC50 in experiment [2] worked out at 1 µg/mL (≈ 1.01 µM). Further, the outcome in experiment [3] and in experiment [4] was inactive.
For the compound `CCCCCCCC(=O)N[C@@H](CCC(=O)O)C(=O)N[C@@H]1C(=O)N[C@@H](Cc2ccc(O)cc2)C(=O)N[C@H]2CC[C@@H](O)N(C2=O)[C@@H](CC(C)C)C(=O)N(C)[C@@H](Cc2ccc(O)cc2)C(=O)N[C@@H](C(C)C)C(=O)O[C@@H]1C` [MICROPEPTIN F], in experiment [2], the concentration for half-maximal inhibition (IC50) turned out to be 1.5 µg/mL (≈ 1.47 µM). Also, the result in experiment [3] and in experiment [4] was inactive.
Consider `CCCCCC(=O)N[C@@H](CCC(=O)O)C(=O)N[C@@H]1C(=O)N[C@@H](Cc2ccc(O)cc2)C(=O)N[C@H]2CC[C@@H](O)N(C2=O)[C@@H](Cc2ccccc2)C(=O)N(C)[C@@H](Cc2c[nH]c3ccccc23)C(=O)N[C@@H](C(C)C)C(=O)O[C@@H]1C` [MICROPEPTIN T 1], for which the IC50 in experiment [1] stood at 3 µg/mL (≈ 2.85 µM).

The values above are taken from ChEMBL document CHEMBL1151835, “Micropeptins from the freshwater cyanobacterium Microcystis aeruginosa (NIES-100)” (J Nat Prod, 2009).
